Results as given in ChEMBL document CHEMBL1158548, “Tetrahydrochromenoimidazoles as potassium-competitive acid blockers (P-CABs): structure-activity relationship of their antisecretory properties and their affinity toward the hERG channel” (J Med Chem, 2010).

How the values were obtained:
[1] = Inhibition of H+/K+ ATPase in hog gastric mucosa by malachite green based competitive binding assay; type: tissue-based, Sus scrofa
Method in brief: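 Hog gastric mucosa H+/K+-ATPase, isolated enzyme; competitive binding assay run at pH 7.4; pIC50 reported as geometric mean of 4-5 measurements.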

[2] = tested on: Rattus norvegicus; experiment: Inhibition of pentagastrin-stimulated acid secretion in intraduodenally dosed perfused Sprague-Dawley rat Ghosh Schild model; type: functional; settings: intraduodenal
[3] = tested on: Gastric gland; experiment: Inhibition of acid secretion in New Zealand White rabbit intact gastric glands assessed as [14C]dimethylaminopyridine accumulation by radioactivity; type: functional, tissue-based; settings: Oryctolagus cuniculus
Method in brief: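 Gastric glands isolated intact from New Zealand rabbits; cellular activity read as reduced accumulation of the weak base 14C-dimethylaminopyridine; pIC50 given as geometric mean of 4-5 determinations.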

[4] = target: hERG (KCNH2) (Homo sapiens, UniProt Q12809); experiment: Inhibition of human ERG expressed in CHO-K1 cells at 10 uM by whole-cell patch clamp technique; type: cell-based; settings: CHO-K1 cells that express human ERG
Chain of hERG (KCNH2) (Q12809 whole entry): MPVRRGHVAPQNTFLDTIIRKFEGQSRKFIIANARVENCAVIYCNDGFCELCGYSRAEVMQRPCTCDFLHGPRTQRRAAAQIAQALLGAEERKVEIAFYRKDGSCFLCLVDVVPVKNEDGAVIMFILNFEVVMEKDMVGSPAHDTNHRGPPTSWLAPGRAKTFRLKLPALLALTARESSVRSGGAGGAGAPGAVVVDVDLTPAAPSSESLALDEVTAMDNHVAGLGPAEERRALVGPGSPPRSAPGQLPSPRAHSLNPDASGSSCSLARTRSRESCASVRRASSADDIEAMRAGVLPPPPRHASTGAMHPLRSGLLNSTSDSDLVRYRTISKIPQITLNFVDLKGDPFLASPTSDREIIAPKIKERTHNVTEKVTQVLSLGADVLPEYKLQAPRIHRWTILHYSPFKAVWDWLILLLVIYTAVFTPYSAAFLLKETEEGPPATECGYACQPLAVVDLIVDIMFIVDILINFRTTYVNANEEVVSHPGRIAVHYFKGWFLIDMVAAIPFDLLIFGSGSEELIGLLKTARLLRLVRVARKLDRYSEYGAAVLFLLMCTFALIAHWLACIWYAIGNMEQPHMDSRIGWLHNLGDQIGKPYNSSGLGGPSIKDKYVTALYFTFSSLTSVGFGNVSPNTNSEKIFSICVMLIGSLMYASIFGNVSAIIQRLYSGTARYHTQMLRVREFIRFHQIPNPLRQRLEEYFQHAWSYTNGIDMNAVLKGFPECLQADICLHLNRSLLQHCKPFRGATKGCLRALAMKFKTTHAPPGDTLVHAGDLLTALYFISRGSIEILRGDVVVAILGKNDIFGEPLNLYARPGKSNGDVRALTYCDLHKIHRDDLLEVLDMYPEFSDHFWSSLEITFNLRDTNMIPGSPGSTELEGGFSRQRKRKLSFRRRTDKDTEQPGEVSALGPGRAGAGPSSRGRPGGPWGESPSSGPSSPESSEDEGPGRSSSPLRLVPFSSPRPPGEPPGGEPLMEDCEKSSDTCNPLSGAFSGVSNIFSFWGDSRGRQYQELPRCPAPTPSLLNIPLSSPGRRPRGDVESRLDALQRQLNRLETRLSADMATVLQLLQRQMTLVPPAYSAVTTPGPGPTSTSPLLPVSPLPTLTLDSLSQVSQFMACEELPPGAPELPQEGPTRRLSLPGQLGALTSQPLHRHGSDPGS
Method in brief: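 CHO-K1 cells stably transfected with hERG; whole-cell patch clamp recording of tail currents with test compound at 10 μM, three cells per compound; relative block of tail current amplitude given as arithmetic mean.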

[5] = Partition coefficient, log D by HPLC; type: physicochemical; settings: octanol/water
Method in brief: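 logD by reversed-phase HPLC at 37 °C, calibrated with seven reference substances of known logD.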

[6] = Dissociation constant, pKa at pH 2.0 to 11.0 by potentiometric cosolvent titration; type: physicochemical
[7] = Octanol/aqueous KCl distribution coefficient, log D at pH 7.4 by potentiometric titration; type: physicochemical
Method in brief: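 Octanol/aqueous KCl distribution coefficient from potentiometric titrations across pH 2.0-11.0 at 25 °C.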

| Compound | pIC50 [1] | ED50 [2] [µmol/kg] | IC50 [3] [nM] | inhibition at 10 µM [4] [%] | logD [5] | pKa [6] | pKa ([6]; read-out: pKa) | logD [7] |
| --- | --- | --- | --- | --- | --- | --- | --- | --- |
| COCCN(C)C(=O)c1cc2c(nc(C)n2C)c2c1CC[C@@H](c1ccccc1C)O2 | 4.9 | 1.2 | 3160 | 8 | 2.9 | – | – | – |
| Cc1ccccc1[C@@H]1CCc2c(C(=O)N3CCOCC3)cc3c(nc(C)n3C)c2O1 | 4.8 | 1 | 5010 | 4 | 2.8 | – | – | – |
| COC1(C)CN(C(=O)c2cc3c(nc(C)n3C)c3c2CC[C@@H](c2ccccc2C)O3)C1 | 4.3 | 1 | 3160 | 20 | – | – | – | – |
| Cc1nc2c3c(c(C(=O)N(C)C)cc2n1C)CC[C@@H](c1ccc(F)cc1Cl)O3 | 5.4 | 0.1 | 794 | 33 | 3 | – | – | – |
| CCCOC1CN(C(=O)c2cc3c(nc(C)n3C)c3c2CC[C@@H](c2ccccc2C)O3)C1 | 4.9 | 0.2 | 1260 | 94 | 3.3 | 5.62 | – | – |
| Cc1cc(F)ccc1[C@@H]1CCc2c(C(=O)N(C)C)cc3c(nc(C)n3C)c2O1 | 5.6 | < 0.3 | 501 | 19 | 2.9 | – | – | – |
| Cc1nc2c3c(c(C(=O)N4CCC4)cc2n1C)CC[C@@H](c1ccc(Cl)cc1)O3 | 5.3 | 0.16 | 1260 | 84 | 3 | – | – | – |
| Cc1ccccc1[C@@H]1CCc2c(C(=O)N3CCC3)cc3c(nc(C)n3C)c2O1 | 5.5 | 0.3 | 794 | 14 | 2.8 | – | – | – |
| COCc1cc2c(nc(C)n2C)c2c1CC[C@@H](c1ccccc1C)O2 | 5.1 | 0.5 | 1000 | 34 | 3.4 | 6.24 | – | – |
| Cc1nc2c3c(c(C(=O)N(C)C)cc2n1C)CC[C@@H](c1ccccc1Cl)O3 | – | 0.4 | 1580 | 13 | 3 | – | 5.45 | 2.86 |
| Cc1nc2c3c(c(C(=O)N(C)C)cc2n1C)CC[C@@H](c1ccc2ccccc2c1)O3 | 4.1 | 3 | 63100 | 65 | 3.2 | – | 5.57 | 3.37 |
| Cc1ccccc1[C@@H]1CCc2c(C(=O)N3CC(CO)C3)cc3c(nc(C)n3C)c2O1 | 5 | 1.4 | 63100 | 2 | 2.4 | – | – | – |
| Cc1ccccc1[C@@H]1CCc2c(C(=O)NC3COC3)cc3c(nc(C)n3C)c2O1 | 4.6 | 2 | 10000 | 49 | 2.6 | – | – | – |
| COCc1nc2c3c(c(C(=O)N(C)C)cc2n1C)CC[C@@H](c1ccccc1C)O3 | 4.57 | 3 | 45700 | 7 | 2.9 | – | – | – |
| CCNC(=O)c1cc2c(nc(C)n2C)c2c1CC[C@@H](c1ccccc1C)O2 | 4.9 | 0.12 | 1000 | 24 | 2.9 | 5.71 | – | – |
| Cc1ccccc1[C@@H]1CCc2c(C(=O)N3CC(F)C3)cc3c(nc(C)n3C)c2O1 | 5 | 0.3 | 1000 | 28 | 3 | 5.54 | – | – |
| Cc1ccccc1[C@@H]1CCc2c(C(N)=O)cc3c(nc(C)n3C)c2O1 | 4.8 | 2 | 5010 | 14 | 2.5 | – | – | – |
| Cc1ccccc1[C@@H]1CCc2c(C(=O)NCC#N)cc3c(nc(C)n3C)c2O1 | 4.7 | 3 | 12600 | 18 | 2.9 | – | – | – |
| CONC(=O)c1cc2c(nc(C)n2C)c2c1CC[C@@H](c1ccccc1C)O2 | 4.6 | 1.8 | 10000 | 13 | 2.6 | – | – | – |
| Cc1nc2c3c(c(C(=O)N(C)C)cc2[nH]1)CC[C@@H](c1ccccc1C)O3 | 5.59 | 0.5 | 1950 | 11 | 2.8 | – | 5.66 | 2.82 |
| Cc1ccccc1[C@@H]1CCc2c(C(=O)NC3CC3)cc3c(nc(C)n3C)c2O1 | 4.9 | 0.3 | 794 | 43 | 3 | 5.68 | – | – |
